# Results as given in ChEMBL document CHEMBL1155468, “Syntheses and evaluation of anticonvulsant profile and teratogenicity of novel amide derivatives of branched aliphatic carboxylic acids with 4-aminobenzensulfonamide” (J Med Chem, 2010).
# Calls of active or inactive are those of the source. The rule behind the calls is not given here.
# Assays:
# Mus musculus [1] = assay: Teratogenic effect in SWV mouse assessed as resorptions at 522 mg/kg, ip administered on morning of day 8 of gestation; format: toxicity, organism-based; set-up: dose 522 mg/kg, route intraperitoneal; details: in vivo
# In short: (§1)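 SWV inbred mice: two-month-old nulligravid females mated overnight with males and checked for vaginal plugs next morning; gestation onset taken as 10 p.m. the previous night. On gestation day 8.5 each dam got one ip injection, 0.55–2.7 mmol/kg, in 25% aqueous Cremophor EL (vehicle controls dosed alike), 10 μL/g body weight. Litters and implants tallied; resorptions and live fetuses reported as counts with percentages.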
# Rattus norvegicus [2] = assay: Anticonvulsant activity in Sprague-Dawley rat assessed as inhibition of maximal electroshock-induced seizures at 30 mg/kg, po after 4 hrs
# Mus musculus [3] = assay: Anticonvulsant activity in CF1 albino mouse assessed as inhibition of subcutaneous pentylenetetrazole-induced seizures at 30 mg/kg, ip after 4 hrs; format: functional, organism-based; set-up: dose 30 mg/kg
# In short: (§2)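 Adult male CF no. 1 albino mice (18-25 g) dosed ip with compound suspended in 0.5% methylcellulose (0.01 mL/g). Convulsant: pentylenetetrazol dissolved in 0.9% saline as a 0.85% solution for mice, given subcutaneously.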
# Mus musculus [4] = assay: Teratogenic effect in SWV mouse assessed as live fetuses at 783 mg/kg, ip administered on morning of day 8 of gestation; format: toxicity, organism-based; set-up: dose 783 mg/kg, route intraperitoneal; details: in vivo; in short: as §1
# Mus musculus [5] = assay: Anticonvulsant activity in CF1 albino mouse assessed as inhibition of maximal electroshock-induced seizures at 100 mg/kg, ip after 0.5 hrs; format: functional, organism-based; set-up: dose 100 mg/kg
# In short: (§3)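 Test compounds suspended in 0.5% methylcellulose and given ip to adult male CF no. 1 albino mice (18-25 g) at 0.01 mL/g body weight before maximal electroshock challenge.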
# Mus musculus [6] = assay: Neurotoxicity in CF1 albino mouse assessed as motor impairment at 300 mg/kg, ip after 4 hrs; format: toxicity, organism-based; set-up: dose 300 mg/kg, route intraperitoneal; details: in vivo
# Mus musculus [7] = assay: Anticonvulsant activity in CF1 albino mouse assessed as inhibition of maximal electroshock-induced seizures at 300 mg/kg, ip after 0.5 hrs; format: functional, organism-based; set-up: dose 300 mg/kg; in short: as §3
# Mus musculus [8] = assay: Anticonvulsant activity in CF1 albino mouse assessed as inhibition of subcutaneous pentylenetetrazole-induced seizures at 300 mg/kg, ip after 0.5 hrs; format: functional, organism-based; set-up: dose 300 mg/kg; in short: as §2
# Rattus norvegicus [9] = assay: Anticonvulsant activity in Sprague-Dawley rat assessed as inhibition of maximal electroshock-induced seizures at 30 mg/kg, po after 1 hr
# Mus musculus [10] = assay: Teratogenic effect in SWV mouse assessed as fetuses with neural tube deffects at 522 mg/kg, ip administered on morning of day 8 of gestation; format: toxicity, organism-based; set-up: dose 522 mg/kg, route intraperitoneal; details: in vivo
# In short: (§4)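 Two-month-old nulligravid SWV females were mated overnight and checked for vaginal plugs the next morning; gestation onset was set at 10 p.m. the previous night. On gestation day 8.5, each dam received a single ip injection (0.55-2.7 mmol/kg range) or vehicle (25% aqueous Cremophor EL) at 10 μL/g body weight. Litters were scored for implants, resorptions, live and dead fetuses, and fetuses with neural tube defects.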
# Mus musculus [11] = assay: Neurotoxicity in CF1 albino mouse assessed as motor impairment at 300 mg/kg, ip after 0.5 hrs; format: toxicity, organism-based; set-up: dose 300 mg/kg, route intraperitoneal; details: in vivo
# Mus musculus [12] = assay: Anticonvulsant activity in CF1 albino mouse assessed as inhibition of subcutaneous pentylenetetrazole-induced seizures at 100 mg/kg, ip after 0.5 hrs; format: functional, organism-based; set-up: dose 100 mg/kg; in short: as §2
# Mus musculus [13] = assay: Teratogenic effect in SWV mouse assessed as live fetuses at 522 mg/kg, ip administered on morning of day 8 of gestation; format: toxicity, organism-based; set-up: dose 522 mg/kg, route intraperitoneal; details: in vivo; in short: as §1
# Mus musculus [14] = assay: Teratogenic effect in SWV mouse assessed as live fetuses at 159 mg/kg, ip administered on morning of day 8 of gestation; format: toxicity, organism-based; set-up: dose 159 mg/kg, route intraperitoneal; details: in vivo; in short: as §4
# Mus musculus [15] = assay: Anticonvulsant activity in CF1 albino mouse assessed as inhibition of maximal electroshock-induced seizures at 300 mg/kg, ip after 4 hrs; format: functional, organism-based; set-up: dose 300 mg/kg; in short: as §3
# Mus musculus [16] = assay: Neurotoxicity in CF1 albino mouse assessed as motor impairment at 30 mg/kg, ip after 0.5 hrs; format: toxicity, organism-based; set-up: dose 30 mg/kg, route intraperitoneal; details: in vivo
# Mus musculus [17] = assay: Anticonvulsant activity in CF1 albino mouse assessed as inhibition of maximal electroshock-induced seizures at 100 mg/kg, ip after 4 hrs; format: functional, organism-based; set-up: dose 100 mg/kg; in short: as §3
# Mus musculus [18] = assay: Teratogenic effect in SWV mouse assessed as resorptions at 159 mg/kg, ip administered on morning of day 8 of gestation; format: toxicity, organism-based; set-up: dose 159 mg/kg, route intraperitoneal; details: in vivo; in short: as §1
# Mus musculus [19] = assay: Teratogenic effect in SWV mouse assessed as resorptions at 783 mg/kg, ip administered on morning of day 8 of gestation; format: toxicity, organism-based; set-up: dose 783 mg/kg, route intraperitoneal; details: in vivo; in short: as §1
# Mus musculus [20] = assay: Teratogenic effect in SWV mouse assessed as live fetuses at 316 mg/kg, ip administered on morning of day 8 of gestation; format: toxicity, organism-based; set-up: dose 316 mg/kg, route intraperitoneal; details: in vivo; in short: as §1
# Mus musculus [21] = assay: Neurotoxicity in CF1 albino mouse assessed as motor impairment at 30 mg/kg, ip after 4 hrs; format: toxicity, organism-based; set-up: dose 30 mg/kg, route intraperitoneal; details: in vivo
# Mus musculus [22] = assay: Anticonvulsant activity in CF1 albino mouse assessed as inhibition of subcutaneous pentylenetetrazole-induced seizures at 300 mg/kg, ip after 4 hrs; format: functional, organism-based; set-up: dose 300 mg/kg; in short: as §2
# Mus musculus [23] = assay: Anticonvulsant activity in CF1 albino mouse assessed as inhibition of maximal electroshock-induced seizures at 30 mg/kg, ip after 4 hrs; format: functional, organism-based; set-up: dose 30 mg/kg; in short: as §3
# Mus musculus [24] = assay: Anticonvulsant activity in CF1 albino mouse assessed as inhibition of subcutaneous pentylenetetrazole-induced seizures at 30 mg/kg, ip after 0.5 hrs; format: functional, organism-based; set-up: dose 30 mg/kg; in short: as §2
# Rattus norvegicus [25] = assay: Anticonvulsant activity in Sprague-Dawley rat assessed as inhibition of maximal electroshock-induced seizures at 30 mg/kg, po after 15 mins
# Mus musculus [26] = assay: Teratogenic effect in SWV mouse assessed as resorptions at 316 mg/kg, ip administered on morning of day 8 of gestation; format: toxicity, organism-based; set-up: dose 316 mg/kg, route intraperitoneal; details: in vivo; in short: as §1
# Mus musculus [27] = assay: Neurotoxicity in CF1 albino mouse assessed as motor impairment at 100 mg/kg, ip after 0.5 hrs; format: toxicity, organism-based; set-up: dose 100 mg/kg, route intraperitoneal; details: in vivo
# Mus musculus [28] = assay: Teratogenic effect in SWV mouse assessed as dead fetuses at 522 mg/kg, ip administered on morning of day 8 of gestation; format: toxicity, organism-based; set-up: dose 522 mg/kg, route intraperitoneal; details: in vivo
# In short: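 Inbred SWV mice, which are susceptible to VPA-induced neural tube defects. Two-month-old nulligravid females were mated overnight and checked for vaginal plugs next morning; gestation onset was taken as 10 p.m. the prior night. On gestation day 8.5, each dam received a single ip dose (range 0.55-2.7 mmol/kg) in 25% aqueous Cremophor EL at 10 μL/g. Dead fetuses were counted per implants.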
# Rattus norvegicus [29] = assay: Anticonvulsant activity in Sprague-Dawley rat assessed as inhibition of maximal electroshock-induced seizures at 30 mg/kg, po after 30 mins
# Mus musculus [30] = assay: Anticonvulsant activity in CF1 albino mouse assessed as inhibition of maximal electroshock-induced seizures at 30 mg/kg, ip after 0.5 hrs; format: functional, organism-based; set-up: dose 30 mg/kg; in short: as §3
# Mus musculus [31] = assay: Anticonvulsant activity in CF1 albino mouse assessed as inhibition of subcutaneous pentylenetetrazole-induced seizures at 100 mg/kg, ip after 4 hrs; format: functional, organism-based; set-up: dose 100 mg/kg; in short: as §2
# Mus musculus [32] = assay: Neurotoxicity in CF1 albino mouse assessed as motor impairment at 100 mg/kg, ip after 4 hrs; format: toxicity, organism-based; set-up: dose 100 mg/kg, route intraperitoneal; details: in vivo
smiles,measurement,setting,value
NS(=O)(=O)c1ccc(NC(=O)Cc2ccccc2)cc1,Activity,Mus musculus [1],34.5%
same,Activity,Rattus norvegicus [2],Active
same,Activity,Mus musculus [3],inactive
same,Activity,Mus musculus [4],16.7%
same,Activity,Mus musculus [5],Active
same,Activity,Mus musculus [6],Non-toxic
same,Activity,Mus musculus [7],Active
same,Activity,Mus musculus [8],inactive
same,Activity,Rattus norvegicus [9],Active
same,Activity,Mus musculus [10],3%
same,Activity,Mus musculus [11],Non-toxic
same,Activity,Mus musculus [12],inactive
same,Activity,Mus musculus [13],63.7%
same,Activity,Mus musculus [14],93.8%
same,Activity,Mus musculus [15],Active
same,Activity,Mus musculus [16],Non-toxic
same,Activity,Mus musculus [17],Active
same,Activity,Mus musculus [18],6.2%
same,Activity,Mus musculus [19],83.3%
same,Activity,Mus musculus [20],96.4%
same,Activity,Mus musculus [21],Non-toxic
same,Activity,Mus musculus [22],inactive
same,Activity,Mus musculus [23],inactive
same,Activity,Mus musculus [24],inactive
same,Activity,Rattus norvegicus [25],inactive
same,Activity,Mus musculus [26],3.6%
same,Activity,Mus musculus [27],Non-toxic
same,Activity,Mus musculus [28],1.8%
same,Activity,Rattus norvegicus [29],inactive
same,Activity,Mus musculus [30],inactive
same,Activity,Mus musculus [31],inactive
same,Activity,Mus musculus [32],Non-toxic
